# Laboratory results published in ChEMBL document CHEMBL4043295, “Marbostat-100 Defines a New Class of Potent and Selective Antiinflammatory and Antirheumatic Histone Deacetylase 6 Inhibitors” (J Med Chem, 2018).
# Active and inactive are the calls of the source. No cut-off for these calls is given here.
# Assays:
# [1] = target: T1, Protein deacetylase HDAC6 (Homo sapiens) (UniProt Q9UBN7); conditions: 50 nM
# T1 sequence (whole entry): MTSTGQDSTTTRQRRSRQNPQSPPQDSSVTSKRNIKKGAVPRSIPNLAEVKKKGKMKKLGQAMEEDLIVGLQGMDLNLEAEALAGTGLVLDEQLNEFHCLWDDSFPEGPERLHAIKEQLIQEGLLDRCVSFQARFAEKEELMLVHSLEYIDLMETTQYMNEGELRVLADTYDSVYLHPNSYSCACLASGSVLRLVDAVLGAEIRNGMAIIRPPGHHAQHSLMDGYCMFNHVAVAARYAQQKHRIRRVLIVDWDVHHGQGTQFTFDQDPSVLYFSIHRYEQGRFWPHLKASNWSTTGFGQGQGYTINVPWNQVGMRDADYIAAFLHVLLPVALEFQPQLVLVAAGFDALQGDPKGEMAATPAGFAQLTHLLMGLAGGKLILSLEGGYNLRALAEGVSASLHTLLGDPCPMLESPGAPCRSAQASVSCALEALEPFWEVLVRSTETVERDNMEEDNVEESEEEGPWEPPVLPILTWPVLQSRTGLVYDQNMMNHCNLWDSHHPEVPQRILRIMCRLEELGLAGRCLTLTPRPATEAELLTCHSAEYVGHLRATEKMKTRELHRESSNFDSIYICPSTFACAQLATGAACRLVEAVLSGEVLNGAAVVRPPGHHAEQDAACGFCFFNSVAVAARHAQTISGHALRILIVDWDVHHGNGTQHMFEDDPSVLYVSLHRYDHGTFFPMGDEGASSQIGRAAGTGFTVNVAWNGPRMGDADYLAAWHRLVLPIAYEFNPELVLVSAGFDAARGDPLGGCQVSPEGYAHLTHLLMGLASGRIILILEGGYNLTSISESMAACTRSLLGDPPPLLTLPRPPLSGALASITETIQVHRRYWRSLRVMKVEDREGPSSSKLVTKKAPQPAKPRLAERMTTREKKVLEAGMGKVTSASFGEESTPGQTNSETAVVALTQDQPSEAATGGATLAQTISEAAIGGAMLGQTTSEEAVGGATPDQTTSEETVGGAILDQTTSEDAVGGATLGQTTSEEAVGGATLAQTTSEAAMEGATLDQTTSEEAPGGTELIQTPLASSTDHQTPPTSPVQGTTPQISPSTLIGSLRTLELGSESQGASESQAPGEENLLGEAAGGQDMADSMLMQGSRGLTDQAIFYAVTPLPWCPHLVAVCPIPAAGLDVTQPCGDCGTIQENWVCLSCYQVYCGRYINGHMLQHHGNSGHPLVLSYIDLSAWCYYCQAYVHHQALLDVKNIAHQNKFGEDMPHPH
# Histone deacetylase 5 = Histone deacetylase 5 (Homo sapiens, UniProt Q9UQL6); assay: Inhibition of recombinant human C-terminal His-tagged HDAC5 (656 to 1122 residues) expressed in baculovirus-infected insect cells using Boc-Lys(TFA)-AMC as substrate after 60 mins by fluorimeter
# [2] = target: T1, Protein deacetylase HDAC6 (Homo sapiens); conditions: 5 to 1000 nM
# Mus musculus [3] = assay: Antiarthritic activity in DBA/1J mouse collagen-induced arthritis model assessed as decrease in sign of synovial inflammation at 30 mg/kg, ip administered every morning for 12 to 14 days; type: functional, organism-based
# How it was run: (§1)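 Collagen type II-induced arthritis in mice, treated at 30 mg/kg versus vehicle. Arthritic paws were assessed histologically for synovial inflammation, cellular invasion, cartilage degradation and bone erosion.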
# [4] = target: T1, Protein deacetylase HDAC6 (Homo sapiens); conditions: 50 nM; remark: listed apart in the source
# Mus musculus [5] = assay: Antiarthritic activity in DBA/1J mouse collagen-induced arthritis model assessed as decrease in histological scores at 30 mg/kg, ip administered every morning for 12 to 14 days measured during compound dosing relative to vehicle-treated control; type: functional; design: scale not given: the % may be the effect or the level left
# How it was run: as §1
# [6] = target: Histone deacetylase 3/Nuclear receptor corepressor 2 (HDAC3/NCoR2) (Homo sapiens, UniProt O15379); assay: biochemical; type: cell-based
# Histone deacetylase 11 = target: T2, Histone deacetylase 11 (Homo sapiens, UniProt Q96DB2); assay: Inhibition of recombinant human N-terminal His-tagged HDAC11 (1 to 347 residues) expressed in baculovirus-infected insect cells using RHKK(Ac)AMC as substrate by fluorimeter
# T2 sequence (Q96DB2 whole entry): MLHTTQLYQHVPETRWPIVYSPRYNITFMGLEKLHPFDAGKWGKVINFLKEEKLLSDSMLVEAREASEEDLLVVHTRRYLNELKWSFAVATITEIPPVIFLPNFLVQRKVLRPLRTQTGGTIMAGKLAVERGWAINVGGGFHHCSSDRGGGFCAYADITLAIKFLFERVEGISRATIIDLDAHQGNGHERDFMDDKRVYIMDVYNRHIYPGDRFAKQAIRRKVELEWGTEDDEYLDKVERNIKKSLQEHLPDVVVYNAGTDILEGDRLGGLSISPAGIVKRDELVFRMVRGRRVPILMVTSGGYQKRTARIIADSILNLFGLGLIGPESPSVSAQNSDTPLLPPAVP
# Mus musculus [7] = assay: Antiarthritic activity in DBA/1J mouse collagen-induced arthritis model assessed as decrease in degradation of cartilage at 30 mg/kg, ip administered every morning for 12 to 14 days; type: functional, organism-based
# How it was run: as §1
# [8] = target: T1, Protein deacetylase HDAC6 (Homo sapiens); conditions: 5 to 1000 nM; remark: listed apart in the source
# Histone deacetylase 1 = Histone deacetylase 1 (Homo sapiens, UniProt Q13547); assay: Inhibition of recombinant human C-terminal FLAG/His-tagged HDAC1 expressed in baculovirus-infected Sf21 insect cells using RHKK(Ac)AMC as substrate after 60 mins by fluorimeter
# PBMC = assay: Induction of apoptosis in human PBMC at 50 to 1000 nM after 24 hrs by Annexin V/propidium iodide staining-based flow cytometric method; type: cell-based; conditions: 1 µM
# Mus musculus [9] = assay: In vivo inhibition of HDAC6 in DBA/1J mouse assessed as induction of tubulin acetylation in liver at 0.6 mg […] by Western blot method; type: functional, organism-based
# Mus musculus [10] = assay: Antiarthritic activity in DBA/1J mouse collagen-induced arthritis model assessed as decrease in cellular invasion at 30 mg/kg, ip administered every morning for 12 to 14 days; type: functional, organism-based
# How it was run: as §1
# [11] = Inhibition of class 1 HDAC in human MV4-11 cells assessed as induction of histone hyperacetylation at 50 nM to 10 uM after 24 hrs by Western blot method; type: cell-based; conditions: 0.05 µM
# How it was run: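 MV4-11 cells were exposed to the inhibitor, from 5 nM to 10 µM for 24 h or at 50 nM for 10 min to 48 h. Lysates were immunoblotted for acetylated tubulin, acetylated histone H3 and HDAC6. Acetyl-tubulin was quantified by densitometry normalised to HSP90. MS-275 at 5 µM for 24 h was the comparator. Blots are representative of at least two independent experiments.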
# Chain of Histone deacetylase 3/Nuclear receptor corepressor 2 (HDAC3/NCoR2) (O15379 whole entry, the tested form may be a part): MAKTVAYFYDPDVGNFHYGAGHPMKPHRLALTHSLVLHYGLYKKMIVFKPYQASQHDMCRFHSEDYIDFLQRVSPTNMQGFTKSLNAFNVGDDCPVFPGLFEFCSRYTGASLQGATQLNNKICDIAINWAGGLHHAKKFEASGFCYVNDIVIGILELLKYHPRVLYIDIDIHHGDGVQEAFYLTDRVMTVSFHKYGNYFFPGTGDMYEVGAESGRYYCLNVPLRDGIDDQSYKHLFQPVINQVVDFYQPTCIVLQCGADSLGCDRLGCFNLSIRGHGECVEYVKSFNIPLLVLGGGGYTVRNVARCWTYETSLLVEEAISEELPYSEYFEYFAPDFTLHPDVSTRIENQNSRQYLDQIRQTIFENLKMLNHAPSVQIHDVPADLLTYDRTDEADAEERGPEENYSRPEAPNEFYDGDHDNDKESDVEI
# Chain of Histone deacetylase 3/Nuclear receptor corepressor 2 (HDAC3/NCoR2) (Q9Y618 whole entry, further chain, the tested form may be a part): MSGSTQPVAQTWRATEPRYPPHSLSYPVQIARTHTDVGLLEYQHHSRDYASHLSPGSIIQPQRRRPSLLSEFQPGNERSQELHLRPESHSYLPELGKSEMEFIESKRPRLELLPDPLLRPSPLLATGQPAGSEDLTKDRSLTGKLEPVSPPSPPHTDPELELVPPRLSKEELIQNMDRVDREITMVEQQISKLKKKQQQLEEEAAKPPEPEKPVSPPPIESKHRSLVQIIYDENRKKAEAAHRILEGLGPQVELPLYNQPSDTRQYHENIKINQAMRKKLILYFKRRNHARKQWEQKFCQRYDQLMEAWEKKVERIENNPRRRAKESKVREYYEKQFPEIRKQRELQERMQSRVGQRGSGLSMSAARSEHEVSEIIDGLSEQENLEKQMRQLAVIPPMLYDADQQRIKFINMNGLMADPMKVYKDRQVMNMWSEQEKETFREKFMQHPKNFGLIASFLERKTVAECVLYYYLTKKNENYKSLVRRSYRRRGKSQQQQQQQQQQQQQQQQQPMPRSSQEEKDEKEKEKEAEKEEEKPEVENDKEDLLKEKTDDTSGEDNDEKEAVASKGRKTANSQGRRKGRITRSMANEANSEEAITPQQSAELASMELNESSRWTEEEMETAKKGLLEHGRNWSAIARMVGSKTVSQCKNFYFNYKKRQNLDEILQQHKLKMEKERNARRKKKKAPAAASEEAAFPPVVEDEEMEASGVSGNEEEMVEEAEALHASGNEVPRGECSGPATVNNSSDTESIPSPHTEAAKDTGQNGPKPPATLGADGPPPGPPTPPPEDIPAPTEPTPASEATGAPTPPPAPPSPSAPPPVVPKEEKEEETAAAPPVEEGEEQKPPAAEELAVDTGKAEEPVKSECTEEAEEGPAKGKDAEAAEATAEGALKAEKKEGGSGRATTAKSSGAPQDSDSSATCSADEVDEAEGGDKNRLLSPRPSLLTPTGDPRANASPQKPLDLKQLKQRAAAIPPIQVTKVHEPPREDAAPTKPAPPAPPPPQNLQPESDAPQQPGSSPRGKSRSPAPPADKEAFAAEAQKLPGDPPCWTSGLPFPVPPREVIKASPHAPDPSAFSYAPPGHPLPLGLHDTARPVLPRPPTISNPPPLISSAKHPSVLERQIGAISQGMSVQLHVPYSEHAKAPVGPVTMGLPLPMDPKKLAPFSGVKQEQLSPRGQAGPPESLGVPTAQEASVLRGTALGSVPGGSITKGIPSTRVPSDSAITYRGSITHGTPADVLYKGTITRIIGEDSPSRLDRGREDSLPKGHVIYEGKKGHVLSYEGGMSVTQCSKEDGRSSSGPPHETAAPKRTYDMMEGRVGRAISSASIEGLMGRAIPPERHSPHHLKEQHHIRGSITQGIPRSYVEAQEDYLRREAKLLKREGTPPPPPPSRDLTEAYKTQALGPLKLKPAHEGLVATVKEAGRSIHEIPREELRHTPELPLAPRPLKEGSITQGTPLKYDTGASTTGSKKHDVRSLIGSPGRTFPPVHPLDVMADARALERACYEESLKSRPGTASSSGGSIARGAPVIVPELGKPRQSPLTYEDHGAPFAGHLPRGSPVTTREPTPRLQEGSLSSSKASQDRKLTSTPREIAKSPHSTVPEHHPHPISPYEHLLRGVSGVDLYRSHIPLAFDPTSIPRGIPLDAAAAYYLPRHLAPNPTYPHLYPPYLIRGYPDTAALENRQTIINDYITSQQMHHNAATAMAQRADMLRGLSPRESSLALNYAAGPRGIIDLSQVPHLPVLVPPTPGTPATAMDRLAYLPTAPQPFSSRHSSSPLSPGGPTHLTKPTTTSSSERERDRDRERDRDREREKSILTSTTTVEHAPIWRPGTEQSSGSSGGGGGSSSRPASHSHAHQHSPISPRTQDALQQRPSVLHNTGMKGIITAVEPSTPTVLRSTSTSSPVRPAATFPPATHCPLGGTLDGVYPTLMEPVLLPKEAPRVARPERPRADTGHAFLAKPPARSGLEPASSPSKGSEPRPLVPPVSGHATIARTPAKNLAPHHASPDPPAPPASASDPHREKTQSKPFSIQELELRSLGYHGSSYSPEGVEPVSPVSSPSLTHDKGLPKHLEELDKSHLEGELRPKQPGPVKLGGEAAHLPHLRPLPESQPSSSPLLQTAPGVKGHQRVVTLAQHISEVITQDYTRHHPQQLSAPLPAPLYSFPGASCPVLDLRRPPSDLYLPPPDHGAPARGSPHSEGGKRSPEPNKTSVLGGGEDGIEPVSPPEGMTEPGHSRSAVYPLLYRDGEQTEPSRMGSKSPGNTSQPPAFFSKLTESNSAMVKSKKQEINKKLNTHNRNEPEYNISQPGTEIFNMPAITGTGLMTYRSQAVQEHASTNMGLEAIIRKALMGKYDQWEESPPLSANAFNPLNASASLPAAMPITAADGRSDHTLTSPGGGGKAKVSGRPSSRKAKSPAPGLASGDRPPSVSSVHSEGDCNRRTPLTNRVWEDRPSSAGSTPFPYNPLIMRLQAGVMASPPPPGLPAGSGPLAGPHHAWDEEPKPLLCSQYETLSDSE
# Chain of Histone deacetylase 5 (Q9UQL6 whole entry, the tested form may be a part): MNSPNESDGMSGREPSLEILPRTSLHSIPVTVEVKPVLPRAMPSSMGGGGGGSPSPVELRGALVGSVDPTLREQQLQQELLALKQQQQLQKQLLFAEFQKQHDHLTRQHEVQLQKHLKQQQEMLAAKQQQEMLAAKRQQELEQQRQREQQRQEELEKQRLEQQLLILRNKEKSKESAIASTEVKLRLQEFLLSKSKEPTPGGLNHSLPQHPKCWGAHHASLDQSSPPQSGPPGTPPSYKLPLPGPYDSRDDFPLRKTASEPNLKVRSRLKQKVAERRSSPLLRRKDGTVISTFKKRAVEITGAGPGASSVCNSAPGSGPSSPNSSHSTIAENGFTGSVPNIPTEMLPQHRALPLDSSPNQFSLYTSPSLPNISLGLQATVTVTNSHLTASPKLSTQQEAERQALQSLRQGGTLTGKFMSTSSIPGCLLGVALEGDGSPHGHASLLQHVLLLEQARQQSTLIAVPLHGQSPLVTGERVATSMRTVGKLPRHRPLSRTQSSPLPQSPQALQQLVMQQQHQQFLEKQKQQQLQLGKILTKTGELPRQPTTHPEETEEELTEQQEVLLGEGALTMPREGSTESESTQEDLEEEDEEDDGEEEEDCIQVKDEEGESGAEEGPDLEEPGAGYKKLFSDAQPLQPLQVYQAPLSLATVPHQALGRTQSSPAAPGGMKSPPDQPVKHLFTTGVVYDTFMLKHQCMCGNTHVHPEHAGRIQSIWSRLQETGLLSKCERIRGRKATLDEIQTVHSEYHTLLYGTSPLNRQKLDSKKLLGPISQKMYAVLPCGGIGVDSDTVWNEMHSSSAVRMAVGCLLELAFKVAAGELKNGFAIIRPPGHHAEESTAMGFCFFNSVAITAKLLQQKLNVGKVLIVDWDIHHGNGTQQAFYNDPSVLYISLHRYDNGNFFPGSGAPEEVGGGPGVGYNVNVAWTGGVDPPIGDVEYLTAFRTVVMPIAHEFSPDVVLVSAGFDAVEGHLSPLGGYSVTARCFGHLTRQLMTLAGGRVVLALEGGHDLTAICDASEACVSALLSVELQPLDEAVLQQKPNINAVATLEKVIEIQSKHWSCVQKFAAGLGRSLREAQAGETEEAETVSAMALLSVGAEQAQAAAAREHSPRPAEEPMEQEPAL
# Chain of Histone deacetylase 1 (Q13547 whole entry): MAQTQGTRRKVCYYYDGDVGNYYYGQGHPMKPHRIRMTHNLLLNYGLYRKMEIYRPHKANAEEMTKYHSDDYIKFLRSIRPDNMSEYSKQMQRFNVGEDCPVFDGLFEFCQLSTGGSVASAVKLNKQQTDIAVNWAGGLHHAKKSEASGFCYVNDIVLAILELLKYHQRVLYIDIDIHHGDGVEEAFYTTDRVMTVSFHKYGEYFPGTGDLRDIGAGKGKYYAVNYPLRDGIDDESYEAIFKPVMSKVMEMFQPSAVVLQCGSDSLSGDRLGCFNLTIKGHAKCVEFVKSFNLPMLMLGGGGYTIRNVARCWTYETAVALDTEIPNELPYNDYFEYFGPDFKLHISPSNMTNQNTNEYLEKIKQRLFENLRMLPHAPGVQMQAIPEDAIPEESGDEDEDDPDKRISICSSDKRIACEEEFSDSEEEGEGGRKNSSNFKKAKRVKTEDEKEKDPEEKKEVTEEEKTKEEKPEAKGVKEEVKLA
structure (smiles),measurement,setting,value
CN1C(=O)C2CN(Cc3c2c2ccccc2n3Cc2ccc(C(=O)NO)cc2)C1=O (stereo not given),inhibition,[1],Active
same,Ki,Histone deacetylase 5,701 nM
same,inhibition,[2],Active
same,Activity,Mus musculus [3],Active
same,inhibition,[4],Active
same,Activity,Mus musculus [5],50%
same,Ki,[6],306 nM
same,Ki,Histone deacetylase 11,495 nM
same,Activity,Mus musculus [7],Active
same,inhibition,[8],Active
same,Ki,Histone deacetylase 1,358 nM
same,Activity,PBMC,Non-Toxic
same,inhibition,Mus musculus [9],Active
same,Activity,Mus musculus [10],Active
same,inhibition (INH),[11],Not Active
